A selection: hits, their analogues and other compounds. The true share with any hit is near 5.9%.
KDM4C inh: blocks human GASC-1 (KDM4C) demethylase activity; Q9H3R0; GST-KDM4C 2-372, H3K9me3 peptide, LANCE TR-FRET; inhibition, % at 12.5 µM; 96,000 tested, 0.15% active;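 active = mean replicate inhibition above about 25%, with at least 55% of replicates also reaching it, limit read from the data, passing the limit was not always enough; inconclusive = only one of those two conditions met; inactive = neither condition met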
Target sequence (Q9H3R0 2-372 limits assumed): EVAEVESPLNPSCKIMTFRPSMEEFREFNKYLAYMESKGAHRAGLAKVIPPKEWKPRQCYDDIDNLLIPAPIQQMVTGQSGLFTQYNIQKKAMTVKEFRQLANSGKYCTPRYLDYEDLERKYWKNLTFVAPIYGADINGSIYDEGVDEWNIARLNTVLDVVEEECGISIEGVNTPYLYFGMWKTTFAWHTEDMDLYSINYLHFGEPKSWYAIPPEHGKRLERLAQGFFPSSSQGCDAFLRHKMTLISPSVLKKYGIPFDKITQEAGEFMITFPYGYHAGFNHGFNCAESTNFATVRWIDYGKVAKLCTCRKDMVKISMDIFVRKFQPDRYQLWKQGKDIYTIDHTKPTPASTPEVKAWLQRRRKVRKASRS
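System – N-terminal GST-fused human GASC-1 (KDM4C) fragment, residues 2-372 · Input – enzyme final amount 10 nM · Technique – LANCE TR-FRET, Eu antibody, ULight-streptavidin, EDTA, ex 340 nm, em 618/671 nm · Medium – HEPES buffer, pH 7.5, plus ascorbate · Incubation – enzyme reaction 30 min, then detection 60 min, both room temperature · Reagent – H3K9me3 peptide with Fe(II)/2OG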
T cruzi growth-1: blocks T. cruzi growth in NIH3T3 culture; T. cruzi beta-gal in NIH3T3, GalScreen luminescence, 90 h; 77,000 tested, 5.9% active; inhibition, % at 8.34 µM;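 active = mean inhibition above about 93%, with at least 55% of replicates each passing it, limit read from the data, passing the limit was not always enough; inconclusive = only one of those two conditions holds; inactive = neither condition holds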
IDH1 mut inh: blocks human IDH1 R132H reductase activity; O75874; diaphorase/resazurin fluorescence, 60 min; inhibition, % at 10 µM; 70,000 tested, 0.18% active; in the data active = inhibition above about 34%; inconclusive = no clear call, values can overlap the other calls; inactive = below about 11%
Pf Dd2 inh: P. falciparum Dd2 growth inhibition | SYBR Green, 72 h; active compounds read low | 94,000 tested, 2.3% active | activity change, % at 10 µM; in the data active = activity change below about -80%; inconclusive = no clear call, values can overlap the other calls
T cruzi growth-2: blocks T. cruzi growth in NIH3T3 host cells; T. cruzi beta-gal in NIH3T3, GalScreen luminescence, 90 h; AID 651739; shares compounds with T cruzi growth-1; inhibition, % at 8.35 µM; 5,600 tested, 72% active;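 active = mean replicate inhibition above about 95% and at least 55% of replicates individually reaching it, limit read from the data; inconclusive = only one of the two criteria is met; inactive = neither criterion is met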
T cruzi growth-3: Trypanosoma cruzi proliferation inhibition. shares compounds with T cruzi growth-1. T. cruzi beta-gal in NIH3T3, GalScreen luminescence, 90 h. inhibition, % at 2.09 µM. 5,600 tested, 21% active;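 active = mean inhibition above about 95%, with at least 55% of replicates also reaching it, limit read from the data; inconclusive = meets just one of the two conditions; inactive = meets neither condition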
NIH3T3 tox: kills mouse NIH/3T3 fibroblasts | shares compounds with T cruzi growth-1 | NIH/3T3 viability, CellTiter-Glo ATP luminescence, 90 h | cytotoxicity (signal decrease), % at 8.35 µM | 5,600 tested, 14% active;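 active = mean signal decrease across replicates above about 35% based on untreated-well scatter, with enough replicates individually passing, limit read from the data; inconclusive = no rule stated though some were filed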
NIH3T3 tox 2: NIH/3T3 (mouse) viability loss. 5,600 tested, 56% active. NIH/3T3 viability, CellTiter-Glo ATP luminescence, 90 h. shares compounds with T cruzi growth-1. inhibition, % at 24.9 µM;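 active = mean loss of cell viability signal at or above a set limit, and enough replicates individually reaching it; inconclusive = meets only the mean limit or only the replicate share; inactive = meets neither condition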
Hits are given with their value; - = inactive; ? = inconclusive; . = no result given; ! = not confirmed by another sample.

SMILES	KDM4C inh	T cruzi growth-1	IDH1 mut inh	Pf Dd2 inh	T cruzi growth-2	T cruzi growth-3	NIH3T3 tox	NIH3T3 tox 2
COc1cccc(S(=O)(=O)N(C)C[C@H]2Oc3ncc(C#CC(C)C)cc3C(=O)N([C@H](C)CO)C[C@H]2C)c1	-	-	.	-	.	.	.	.
C[C@@H]1CN([C@H](C)CO)C(=O)c2cc(NC(=O)Nc3cccc4ccccc34)ccc2O[C@@H](C)CCCCO[C@@H]1CN(C)Cc1ccncc1	-	-	.	-	.	.	.	.
C[C@@H]1CN([C@H](C)CO)S(=O)(=O)c2ccc(C#CC3CCCC3)cc2O[C@H]1CN(C)Cc1cccnc1	-	97.1	.	-81.7	-	?	-	104.6
C[C@@H]1CCCCO[C@@H](CN(C)S(=O)(=O)c2ccc(F)cc2)[C@H](C)CN([C@H](C)CO)C(=O)c2cc(NC(=O)C3CCCCC3)ccc2O1	-	101	.	-	107	-	-	-
Cc1cc(O)cc2c(=O)oc(CC(C)O)cc12 (stereo not drawn)	.	.	-	.	.	.	.	.
Cc1sc2ncnc(SCC(=O)Nc3ccc4c(c3)OCCO4)c2c1C	.	.	-	.	.	.	.	.
COc1cccc(-c2ccc3c(c2)[C@H]2[C@H](CCN2C(=O)C2CCOCC2)[C@@H](CO)N3)c1	-	116	.	-	105	-	-	-
Cc1ccc(S(=O)(=O)Nc2ccc3c(c2)C(=O)N([C@@H](C)CO)C[C@@H](C)[C@@H](CN(C)S(=O)(=O)c2ccc(Cl)cc2)OCCCC[C@H](C)O3)cc1	-	132.5	-	-86.4	107.3	108.9	-	-
COc1cccc(S(=O)(=O)N(C)C[C@H]2Oc3ncc(C#CC(C)C)cc3C(=O)N([C@@H](C)CO)C[C@@H]2C)c1	-	114	-	-	-	-	-	-
OC[C@@H]1[C@H](c2ccc(C#Cc3ccccc3F)cc2)[C@@H]2CN(Cc3cncnc3)CCCCN12	-	107	.	-	107	-	47	104
C[C@@H]1CCCCO[C@@H](CN(C)Cc2ccc(C(F)(F)F)cc2)[C@@H](C)CN([C@H](C)CO)C(=O)c2cc(NS(=O)(=O)c3cccs3)ccc2O1	-	-	.	-	.	.	.	.
C[C@@H]1CN([C@@H](C)CO)C(=O)c2cc(NC(=O)Cc3ccccc3)ccc2O[C@H]1CN(C)Cc1ccc(Oc2ccccc2)cc1	-	-	.	-	.	.	.	.
COc1ccc(-c2nc(SCC(=O)Nc3cccc(F)c3)n[nH]2)cc1	.	.	-	.	.	.	.	.
C[C@@H]1CN([C@@H](C)CO)S(=O)(=O)c2ccc(C#C[C@@H](C)O)cc2O[C@@H]1CN(C)Cc1ccncc1	-	-	.	-	.	.	.	.
Cc1ccc(/C=N/NC(=O)CCCCCCC(=O)NO)o1	.	.	-	.	.	.	.	.
C[C@@H]1CN([C@@H](C)CO)C(=O)c2cc(NC(=O)Nc3ccc(F)cc3)ccc2O[C@@H]1CN(C)Cc1ccc(-c2ccccc2)cc1	-	94	-	-	96	-	57	102
O=C(CN1CCOCC1)N1CCCCN2[C@H](CO)[C@H](c3ccc(C#Cc4ccccc4)cc3)[C@H]2C1	-	98	.	-	96	-	-	67
O=C(Nc1cc(F)ccc1F)N1CCCCN2[C@@H](CO)[C@H](c3ccc(-c4ccncc4)cc3)[C@@H]2C1	-	-	.	-	.	.	.	.
CC(C)N(Cc1nc(-c2ccccc2Cl)no1)S(=O)(=O)c1ccc([N+](=O)[O-])cc1	.	.	-	.	.	.	.	.
CCOc1cccc2c(C)nc(Nc3nc4c(c(=O)[nH]3)CCCC4)nc12	.	.	-	.	.	.	.	.
CCc1nc(SCC(=O)Nc2ccc(OC)cc2)c2c3c(sc2n1)COC(C)(C)C3	.	.	-	.	.	.	.	.
C[C@@H]1CN([C@H](C)CO)C(=O)c2c(c3ccccc3n2C)-c2ccccc2CO[C@@H]1CN(C)S(=O)(=O)c1ccc([N+](=O)[O-])cc1	-	.	.	-	.	.	.	.
C[C@H](CO)N1C[C@H](C)[C@@H](CN(C)Cc2ccccc2)OCCCC[C@H](C)Oc2ccc(NS(C)(=O)=O)cc2C1=O	-	99	-	-	-	-	-	-
CC(Sc1nc(-c2ccccc2)cc(-c2ccccc2)n1)C(=O)Nc1ccccc1 (stereo not drawn)	.	.	-	.	.	.	.	.
C[C@@H]1CCCCO[C@@H](CN(C)C(=O)Nc2ccc(C(F)(F)F)cc2)[C@@H](C)CN([C@@H](C)CO)C(=O)c2cc(N(C)C)ccc2O1	-	100	-	-	111	-	-	-
SMILES	KDM4C inh	T cruzi growth-1	IDH1 mut inh	Pf Dd2 inh	T cruzi growth-2	T cruzi growth-3	NIH3T3 tox	NIH3T3 tox 2
CC(=O)N(C)C[C@H]1[C@H](c2ccc(-c3ccccc3)cc2)[C@@H](CO)N1C(=O)C1CC1	-	?	.	-	-	-	-	-
CC(C)CC#Cc1ccc2c(c1)O[C@@H](CN(C)Cc1ccncc1)[C@@H](C)CN([C@H](C)CO)S2(=O)=O	-	130	-	-	100	-	-	104
C[C@H]1CN([C@@H](C)CO)C(=O)c2cc(NC(=O)Nc3ccc4c(c3)OCO4)ccc2O[C@H]1CN(C)Cc1ccc(Oc2ccccc2)cc1	-	116.8	-	-	109.3	-	-	41.0
OC[C@@H]1Nc2ccc(C#Cc3ccc(F)cc3)cc2[C@@H]2[C@H]1CCN2Cc1ccc2c(c1)OCO2	-	134	.	-	103	107	38	103
COc1ccc(S(=O)(=O)Nc2ccc3c(c2)CC(=O)N([C@@H](C)CO)C[C@@H](C)[C@H](CN(C)Cc2ccc4c(c2)OCO4)O3)cc1	-	113	-	-	109	-	-	-
N#Cc1cccc(-c2ccc([C@@H]3[C@@H](CO)N4CCCCN(C(=O)Nc5cccc(F)c5)C[C@H]34)cc2)c1	-	114.9	.	-	105.2	-	-	103.8
C[C@H](CO)N1C[C@H](C)[C@H](CN(C)C(=O)NC2CCCCC2)OCCCC[C@H](C)Oc2ccc(NS(=O)(=O)c3ccccc3)cc2C1=O	-	94	.	-	?	-	-	-
C[C@@H]1CCCCO[C@H](CN(C)Cc2ccc(C(F)(F)F)cc2)[C@H](C)CN([C@@H](C)CO)C(=O)c2cc(NS(=O)(=O)c3cccs3)ccc2O1	-	112.6	-	-	97.0	104.2	-	103.0
O=S(=O)(Cc1ccccc1)N1CCCCN2[C@H](CO)[C@H](c3ccc(-c4ccncc4)cc3)[C@@H]2C1	-	-	.	-	.	.	.	.
COC(=O)c1ccccc1NC(=O)c1ccc(NC(=O)CSc2ccccc2)cc1	.	.	-	.	.	.	.	.
Cc1nnc(SCC(=O)Nc2ccc(Br)c(C)c2C)s1	.	.	-	.	.	.	.	.
CC(C)CC#Cc1cnc2c(c1)C(=O)N([C@H](C)CO)C[C@H](C)[C@@H](CN(C)Cc1ccc(F)cc1)O2	-	-	-	-	.	.	.	.
